# Assay outcomes from PubChem BioAssay.
# Compounds with a hit are over-represented: about 2.2% of the library has one in this group of screens.
# PPC-1+TRAIL kill = compounds killing PPC-1 cancer cells with TRAIL present (potentiator screen, no TRAIL-free arm) | cell killing (% activity), % at 4 µM or 5 µM | actives 0.41% (n = 220,000) | PPC-1 cells + TRAIL, ATPLite viability luminescence;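 active = cell killing above 50% in the first pass at 4 µM, then a duplicate retest at 5 µM averaging 50% or more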;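 also: plate controls were cells with TRAIL plus DMSO for no effect and medium-only wells lacking cells for full effect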
# TRAIL sens C8 = sensitizes caspase-8 expressing cells to TRAIL; NB7+C8 cells + TRAIL, ATPlite viability luminescence; inhibition (viability loss, TRAIL sensitization), % at 10 µM; actives 1% (n = 360,000);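 active = compounds causing at least 50% loss of cell viability in the single-dose screen, relative to plate controls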
# Wee1 degr inh = inhibitors of human Wee1 degradation. actives 1.2% (n = 220,000). HeLa Luc-Wee1K328M stability, luciferase luminescence; 100% = proteasome inhibitor MG132 effect. P30291. reporter increase, % at 5 µM;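 active = activation above the mean of all tested compounds plus 3 SD, set per screening run, cut at about 8.8% in these data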;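 also: cells exposed to compound for 20 h before luminescence read; 0% = DMSO alone and 100% = MG132 at 30 µM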
# FLuc inh counter = Photinus pyralis luciferase inhibition counter-screen | ATPLite firefly luciferase biochemical luminescence, 10 min | inhibition, % at 10 µM | actives 1.5% (n = 200,000) | AID 1006;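 active = inhibition above about 50% when tested at 10 µM, limit read from the data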
# Target sequence (P08659 whole entry, looked up): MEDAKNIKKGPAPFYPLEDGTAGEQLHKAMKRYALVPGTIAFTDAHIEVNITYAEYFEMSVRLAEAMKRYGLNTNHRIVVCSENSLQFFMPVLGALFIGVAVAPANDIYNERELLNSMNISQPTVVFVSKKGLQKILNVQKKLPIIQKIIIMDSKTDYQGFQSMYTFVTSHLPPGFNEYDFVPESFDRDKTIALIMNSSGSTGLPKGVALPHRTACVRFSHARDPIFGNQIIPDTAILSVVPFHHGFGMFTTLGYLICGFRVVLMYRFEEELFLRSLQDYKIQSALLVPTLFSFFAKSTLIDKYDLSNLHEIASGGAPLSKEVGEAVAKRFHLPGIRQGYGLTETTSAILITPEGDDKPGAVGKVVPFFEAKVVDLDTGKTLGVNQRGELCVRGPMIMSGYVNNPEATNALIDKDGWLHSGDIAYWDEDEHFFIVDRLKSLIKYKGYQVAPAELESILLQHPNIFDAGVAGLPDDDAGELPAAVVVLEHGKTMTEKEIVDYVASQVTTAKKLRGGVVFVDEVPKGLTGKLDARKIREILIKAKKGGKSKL
# FLuc stim CS = firefly luciferase counter-screen for stimulation assays. AID 1027. activation factor at 10 µM. 200,000 tested, under 10 active. ATPlite luciferase biochemical, luminescence, 10 min; 0 = ATP-free wells, 1 = DMSO control;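 active = luciferase activation factor, scaled between plate controls, of at least 2 with compound at 10 µM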
#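 assay system = Luciferase/luciferin detection reagent, cell-free biochemical luciferase assay | also added = ATP substrate | times = 10 min post-reagent at room temperature | measured by = luminescence from luciferase reaction | measure = luciferase activation, seen as luminescence increase over controls | benchmarks = low control with PBS replacing ATP, high control enzyme plus ATP without compound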
# PKD1 inh = inhibitors of human PKD1 kinase | Q15139 | PKD1 kinase fluorescence polarization assay | inhibition, % (no concentration beside the values) | actives 0.056% (n = 200,000); in the data active = inhibition above about 50%
# * = called active by the depositor; x = not tested or not shown.
SMILES,PPC-1+TRAIL kill,TRAIL sens C8,Wee1 degr inh,FLuc inh counter,FLuc stim CS,PKD1 inh
CC(C)(O)C#Cc1ccc(CN2CCN(Cc3ccccc3)C(CCO)C2)s1 (configuration not stated),12.8,-2.9,2.7,-1.1,1,-3.5
CC(/C=C/c1ccccc1)=N\NC(=O)CCc1ccccc1,4.8,-5.7,-1.1,1.2,1,-8.3
CCOC(=O)N1CCC(NC(=O)C2CCN(C(=O)c3cc4sccc4n3CC)CC2)CC1,-2.1,13.1,-1.4,x,x,x
CCN1/C(=C/c2ccc3ccccc3[n+]2CCCS(=O)(=O)[O-])C=Cc2cc(C)ccc21,x,11.2,x,x,x,x
CC(=O)Oc1ccc(/C=C/c2nc3ccccc3c(=O)o2)cc1,x,76.4*,x,x,x,x
Cc1ccc(Cl)cc1NC1=C/C(=N\S(=O)(=O)c2cccs2)c2ccccc2C1=O,-6.9,92.0*,-0.1,-1.2,1,-3.6
Cc1cccc(NC(=O)c2ccc3c(Cl)c4c(nc3c2)CCCC4)n1,35.9,69.9*,-2.0,81.4*,0.2,3.6
Cc1nc(-c2cccc(NC(=O)c3ccc(-n4nccc4C)cc3)c2)cs1,x,59.9*,x,x,x,x
Cc1ccc(NC(=S)N2CCC(c3ccccc3)C2)c(Cl)c1 (configuration not stated),35.3,42.8,0.5,73.8*,0.3,1.8
CC(NC(=O)c1sc2cc([N+](=O)[O-])ccc2c1Cl)C(C)(C)C (configuration not stated),10.7,13.3,9.0*,-3.2,1,-2.5
Cc1nc(-c2ccc(NC(=O)c3ccc(Br)o3)cc2)cs1,x,55*,x,x,x,x
O=c1/c(=C/c2ccccn2)sc2nc3ccccc3n12,21.5,54.4*,-0.9,76.2*,0.2,18.6
CCCNC(=O)c1oc2ccc3c(c2c1C)C=CC(C)(C)O3,x,2.6,x,x,x,x
O=C1c2ccccc2C2=Nc3ccccc3SC(c3cccc(F)c3)C12 (configuration not stated),3.2,-26.4,-1.8,-4.3,1,-2.9
C/C(=N\NC(=O)c1nn(C)c(C)c1Br)c1cccc(NC(=O)c2ccoc2C)c1,26.4,37.0,9.8*,20.2,0.8,-0.7
Cc1cc(=O)n2[nH]c(=O)c(N=Nc3ccccc3)c2[nH]1,7.0,-3.7,-1.8,2.5,1,6.5
CCCC(=O)Nc1cc(C)c(NC(=O)Cc2ccccc2)cn1,9.3,x,0.5,-4.2,1,3.1
O=C(O)C(C/C(=N/O)c1ccc(Br)cc1)P(=O)(c1ccccc1)c1ccccc1 (configuration not stated),12.9,0.9,-0.2,x,x,x
Cc1scc(C(=O)N/N=C/c2ccsc2)c1C,54.3*,62.1*,5.4,83.8*,0.2,-7.8
O=S1(=O)CC(N2CCSCC2)CN1Cc1cn(Cc2ccc(Cl)cc2)nn1 (configuration not stated),x,3.9,x,x,x,x
O=C(CC1CCCCC1)c1c(O)c2ccccc2oc1=O,-1.7,54.2*,-3.0,2.3,1,-3.6
S=C(NN=Cc1ccc2c(c1)OCO2)NN=Cc1ccc2c(c1)OCO2,x,1.2,x,x,x,x
Cc1cc(O)c(/C=N/Nc2ccccc2)c(=O)o1,25.1,3.6,0.0,51.4*,0.5,14.8
O=[N+]([O-])c1cccc(-n2cccc2/C=N/Nc2nc(N3CCCCC3)nc(N3CCCCC3)n2)c1,2.1,-4.3,-0.5,-4.8,1,4.5
CC1=NN(c2ccccc2)C(=O)/C1=C\c1c(C)[nH]n(-c2ccccc2)c1=O,12.5,16.6,15.8*,-4.2,1,4.0
SMILES,PPC-1+TRAIL kill,TRAIL sens C8,Wee1 degr inh,FLuc inh counter,FLuc stim CS,PKD1 inh
CC(C)CCNCC(=O)NC(c1ccccc1)c1ccccc1,4.5,2.4,0.0,-2.9,1,-5.7
Cc1ccc(C(=O)O/N=C(\N)c2cccc([N+](=O)[O-])c2)cc1,20.5,56.0*,-1.1,96.3*,0,6.0
COc1c(Cl)cccc1-c1cn2ccccc2n1,38.8,73.3*,5.2,x,x,x
CN(C)c1cccc(C(=O)Nc2nc3ccccc3[nH]2)c1,x,82.9*,x,x,x,x
Cc1cccc(/C(N)=N/OC(=O)c2ccoc2C)c1,x,90.9*,x,x,x,x
COCC(C)N=C1NN=C(c2cc(C)n(Cc3ccccc3Cl)c2C)CS1 (configuration not stated),26.1,33.4,-2.0,54.1*,0.5,-7.7
COc1ccccc1-c1ncn(Cc2cccc(-c3ccccc3)c2)c1-c1cc(C)cc(C)c1,x,11.7,x,x,x,x
CC1CN(C(=O)C(C)OC(=O)c2ccc3ncsc3c2)CC(C)O1 (configuration not stated),x,4.7,x,x,x,x
O=C(NCCc1ccc(Cl)cc1)C1CCC(CNc2c(N3CCCCC3)c(=O)c2=O)CC1 (configuration not stated),-1.2,51.1*,-0.1,-10.4,1.1,-6.1
COc1ccc(NC2=C(c3ccc(OC)cc3)C(=O)c3ccccc32)cc1,10.2,17.1,1.2,0.7,1,11.1
C/C(=N\NC(=O)c1ccc(F)cc1)c1cccc(NC(=O)c2ccco2)c1,17.5,24.6,0.4,50.4*,0.5,-7.8
O=C(CCl)N1N=C(c2ccco2)CC1c1cccs1 (configuration not stated),4.7,91.8*,1.4,2.6,1,5.0
COc1ccc(-c2cc3ccc(OC)cc3cn2)cc1,x,76.7*,x,x,x,x
CC(=NCc1cccc(Cl)c1)c1nc(-c2ccco2)oc1O,8.1,-6.8,9.4*,0.2,1,-18.7
CCOc1nc(C)ccc1-c1noc(-c2ccccn2)n1,14.2,7.1,2.3,4.7,1,-13.0
COCCN(C(=O)COC(=O)CSc1ccc(Cl)cc1)c1c(N)n(Cc2ccccc2)c(=O)[nH]c1=O,x,-6.0,x,x,x,x
O=C(O)CCC(=O)Nc1ccc(SSc2ccc(NC(=O)CCC(=O)O)cc2)cc1,x,4.6,x,x,x,x
CON(C)C(=O)/C=C/c1ccc([B-](F)(F)F)cc1,x,1.9,x,x,x,x
O=S(=O)(c1ccccc1S(=O)(=O)N1CCCCC1)N1CCCCC1,13.9,-1.1,9.1*,-9.0,1.1,-10.8
O=C(Nc1nc2cc3c(cc2s1)OCCO3)c1ccc([N+](=O)[O-])o1,x,69*,x,x,x,x
CCc1nccn1S(=O)(=O)c1cc(OC)ccc1OC,x,-13.8,x,x,x,x
COc1ccc(C2(C)NC(=O)N(CC(=O)N(c3ccccc3)C3CCS(=O)(=O)C3)C2=O)cc1 (configuration not stated),x,7.9,x,x,x,x
COC(=O)C1C(=O)c2c([nH]c(C(=O)OCC3CCCO3)c2C)CC1C (configuration not stated),28.7,42.1,-1.3,53.5*,0.5,7.6
CCOC(=O)CNC(=O)C1CCCc2c1[nH]c1ccc(Cl)cc21 (configuration not stated),18.6,-4.9,10.3*,-0.7,1,-1.1
COc1nn(-c2ccccc2)c(=O)c(Cl)c1Cl,x,90.6*,x,x,x,x
Cc1nn(-c2ccccc2Cl)c(Cl)c1/C=N/Nc1nc2ccccc2s1,46.5,55.6*,-1.3,81.4*,0.2,-3.6
CC1CCCN(C(=O)CCCn2c(=S)[nH]c3ccccc3c2=O)C1 (configuration not stated),11.5,-12.7,9.7*,-6.2,1.1,-2.5
COC(=O)c1ccc(NC(=O)c2ccccc2C(=O)Nc2ccc(C(=O)OC)cc2)cc1,x,23.7,x,x,x,x
COc1cccc(CNC(=O)CCC2CCCN(c3cc(C)nc(N)n3)C2)c1 (configuration not stated),17.1,-0.8,-0.3,-3.2,1,3.5
O=C(NCCCN1CCOCC1)c1ccc(/C=C2\Oc3ccccc3N(Cc3ccccc3F)C2=O)cc1,x,-2.0,x,x,x,x
